Data set [1] can be described thus: Aqueous solubility of the compound. Conditions: buffer. It is filed as physicochemical.
Data set [2] has as its system Plasmodium berghei. Kind of data set: Antimalarial activity against Plasmodium berghei KBG173 infected in mouse assessed as decrease in parasitemia at 1.25 mg/kg, ip BID administered on day 3, 4 and 5 post infection measured on day 31 relative to control. It is filed as functional, organism-based. On the set-up: dose 1.25 mg/kg. The method in brief: (§1)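 Male mice (24–30 g) inoculated intraperitoneally with 5 × 10⁶ P. berghei KBG-173-infected erythrocytes; parasitemia about 1.0–3.7% by day 3. Dosing twice daily on days 3–5 postinfection. Blood smears negative on day 31 counted as cured, scored as cured/total mice (5 per dose). Mice losing ≥20% body weight sacrificed.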

In data set [3] the test system is Plasmodium berghei. The experiment in a line: Antimalarial activity against Plasmodium berghei KBG173 infected in mouse assessed as decrease in parasitemia at 5 mg/kg, ip BID administered on day 3, 4 and 5 post infection measured on day 31 relative to control. The data set is classed as functional, organism-based. More on the design: dose 5 mg/kg. The essentials: as §1

Data set [4] relates to Plasmodium berghei. Kind of data set: Antimalarial activity against Plasmodium berghei KBG173 infected in mouse assessed as decrease in parasitemia at 2.5 mg/kg, iv BID administered on day 3, 4 and 5 post infection measured on day 31 relative to control. More on the design: dose 2.5 mg/kg. It is filed as functional, organism-based. The method in brief:
as §1

Data set [5] concerns Plasmodium berghei. Kind of data set: Antimalarial activity against Plasmodium berghei KBG173 infected in mouse assessed as decrease in parasitemia at 5 mg/kg, iv BID administered on day 3, 4 and 5 post infection measured on day 31 relative to control. The data set is classed as functional, organism-based. More on the design: dose 5 mg/kg. The method in brief:
as §1

Data set [6] relates to Plasmodium berghei. Kind of data set: Antimalarial activity against Plasmodium berghei KBG173 infected in mouse assessed as decrease in parasitemia at 2.5 mg/kg, ip BID administered on day 3, 4 and 5 post infection measured on day 31 relative to control. More on the design: dose 2.5 mg/kg. It is filed as functional, organism-based. The essentials:
as §1

In data set [7] the test system is Plasmodium berghei. Kind of data set: Antimalarial activity against Plasmodium berghei KBG173 infected in mouse assessed as decrease in parasitemia at 1.25 mg/kg, iv BID administered on day 3, 4 and 5 post infection measured on day 31 relative to control. The data set is classed as functional, organism-based. On the set-up: dose 1.25 mg/kg. The method in brief:
as §1

Data set [8] can be described thus: Fraction unbound in CD1 mouse plasma at 5 mg/kg, iv. On the set-up: dose 5 mg/kg, route intravenous. It is filed as ADME, organism-based. The essentials:
(§2)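 Fraction unbound measured in mouse plasma by ultrafiltration at 1 μg/mL. Unbound clearance = blood clearance/fu, assuming blood/plasma ratio of 1. Blood clearance comes from male CD-1 mice dosed IV at 5 mg/kg, with tail-vein sampling up to 24 h and LC-MS/MS analysis.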

The next data set has as its system Liver microsomes. The experiment in a line: Intrinsic clearance in human liver microsomes assessed per gram of liver at 1 uM after 60 mins at pH 7.4 by LC-MS/MS analysis. It is filed as ADME, Microsome. The following applies: pH 7.4, 1 h. The method in brief:
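Liver microsomes (0.5 mg protein/mL) in 50 mM potassium phosphate pH 7.4 with 1.0 μM compound at 37 °C for 60 min. Reaction started with NADP/glucose-6-phosphate/MgCl₂/G6PDH cofactor mix; solvent 1% final. LC-MS/MS read-out. CLi from first-order elimination constant by nonlinear regression, corrected for incubation volume, assuming 52.5 mg microsomal protein/g liver.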
For orientation: Microsomes from liver hold many membrane-bound enzymes, among them those of drug oxidation.

Data set [9] has as its system Plasmodium berghei. Kind of data set: Antimalarial activity against Plasmodium berghei KBG173 infected in mouse assessed as increase in mouse survival time at 5 mg/kg, iv BID administered on day 3, 4 and 5 post infection relative to azithromycin. It is filed as functional. The essentials: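 Male mice (24−30 g) inoculated intraperitoneally with 5 × 10⁶ P. berghei KBG-173-infected erythrocytes; parasitemia 1.0–3.7% by day 3. IV dosing twice daily on days 3, 4 and 5 post-infection. Read-out is the survival time of the last animal alive. Mice blood-smear negative on day 31 counted as cured; mice losing ≥20% body weight sacrificed.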

A short description of data set [10]: Oral bioavailability in CD1 mouse at 25 mg/kg. The data set is classed as ADME, organism-based. The following applies: in vivo. The essentials: (§3)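 Male CD-1 mice (N = 3 per route) dosed IV at 5 mg/kg or orally at 25 mg/kg while fasted, mostly in saline (2.5 mg/mL). Tail-vein blood taken up to 24 h, cardiac puncture at 30 h. Samples hemolyzed, protein-precipitated with acetonitrile plus internal standard, analysed by positive ESI LC-MS/MS.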

Data set [11] is described as follows: Half life in CD1 mouse at 5 mg/kg, iv. It is filed as ADME, organism-based. More on the design: dose 5 mg/kg, route intravenous. The following applies: CD1, mouse, in vivo. The method in brief: as §3
The subject of the next data set is Mus musculus. Kind of data set: Unbound clearance in CD1 mouse at 5 mg/kg, iv. It is filed as ADME, organism-based. On the set-up: dose 5 mg/kg, route intravenous. The following applies: in vivo. The essentials:
as §2

A short description of data set [12]: Plasma protein binding in mouse at 1 ug/ml after 30 mins. It is filed as ADME, cell-free. The following applies: read-out: PPB (converted). The essentials: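 Ultrafiltration on mouse plasma preincubated 15 min at 37 °C, compound spiked to 1 μg/mL final. Aliquots taken at 0 and 15 min, remainder spun through a 10 kDa filter for 30 min at 37 °C, 2850 g. Filtrate deproteinized and analysed by LC-MS/MS.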

In the next data set the test system is Plasmodium falciparum. Kind of data set: Antimalarial activity against mefloquine-resistant Plasmodium falciparum TM91C235 assessed as [3H]hypoxanthine incorporation after 48 hrs. It is filed as functional, organism-based. The method in brief: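 Tritiated hypoxanthine incorporation assay (Desjardins method, Milhous modification) with 48 h drug exposure. Uses P. falciparum clone TM91C235 (Southeast Asian, mefloquine-resistant). Compounds 2-fold diluted over 11 concentrations. IC50 derived by nonlinear logistic dose-response fitting, averaged where multiple runs were done.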

A short description of data set [13]: Volume of distribution at steady state in CD1 mouse at 5 mg/kg, iv. It is filed as ADME, organism-based. More on the design: dose 5 mg/kg, route intravenous. Conditions: in vivo, read-out: Vdss. The essentials: as §3
A short description of data set [14]: Clearance at steady state in CD1 mouse at 5 mg/kg, iv. More on the design: dose 5 mg/kg, route intravenous. Conditions: in vivo, read-out: CLss. It is filed as ADME, organism-based. The method in brief:
as §3

A further data set concerns HepG2. The experiment in a line: Cytotoxicity against human HepG2 cells after 24 hrs by MTS assay. It is filed as cell-based. Conditions: HepG2, 24 h. The method in brief: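 HepG2 cells kept in RPMI 1640 with 10% FBS plus antibiotics at 37 °C, 5% CO₂. 50 000 cells per well exposed to 10 two-fold serial dilutions for 24 h. MTS reagent then added for 2 h more, absorbance read at 490 nm, IC50 derived.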
For orientation: Tetrazolium dyes change colour on reduction, which living cells bring about.

Each structure is given as a SMILES string. Activity calls are given as the source filed them. No cut-off for these calls is given here.

In the case of `CC(=O)O.CC[C@H]1OC(=O)[C@H](C)[C@@H](O[C@H]2C[C@@](C)(OC)[C@@H](O)[C@H](C)O2)[C@H](C)[C@@H](O[C@@H]2O[C@H](C)C[C@H](N(C)C)[C@H]2O)[C@](C)(O)C[C@@H](C)CN(CCCNc2ccnc3cc(Cl)ccc23)[C@H](C)[C@@H](O)[C@]1(C)O`, in [1], the solubility result is recorded as “>= 10 mg kg-1”.
Turning to `CC(=O)O.CC[C@H]1OC(=O)[C@H](C)[C@@H](O[C@H]2C[C@@](C)(OC)[C@@H](O)[C@H](C)O2)[C@H](C)[C@@H](O[C@@H]2O[C@H](C)C[C@H](N(C)C)[C@H]2O)[C@](C)(O)C[C@@H](C)CN(CCCNCc2ccnc3ccccc23)[C@H](C)[C@@H](O)[C@]1(C)O`, in data set [1], the solubility result is given as “>= 10 mg kg-1”.
Regarding `CCN(CC)CCCC(C)Nc1ccnc2cc(Cl)ccc12` (stereo unspecified), the outcome in the data set with Plasmodium berghei [2], in the data set on Plasmodium berghei [3], in the data set with Plasmodium berghei [4], in the data set with Plasmodium berghei [5], with Plasmodium berghei [6] and with Plasmodium berghei [7] was inactive.
In the case of `CC(=O)O.CC[C@H]1OC(=O)[C@H](C)[C@@H](O[C@H]2C[C@@](C)(OC)[C@@H](O)[C@H](C)O2)[C@H](C)[C@@H](O[C@@H]2O[C@H](C)C[C@H](N(C)C)[C@H]2O)[C@](C)(O)C[C@@H](C)CN(CCCNc2ccnc3ccccc23)[C@H](C)[C@@H](O)[C@]1(C)O`, the solubility entry in data set [1] is given as “>= 10 mg kg-1”.
For `CC(=O)O.CC[C@H]1OC(=O)[C@H](C)[C@@H](O[C@H]2C[C@@](C)(OC)[C@@H](O)[C@H](C)O2)[C@H](C)[C@@H](O[C@@H]2O[C@H](C)C[C@H](N(C)C)[C@H]2O)[C@](C)(O)C[C@@H](C)CN(CCC(=O)N[C@H](C)c2cccc3ccccc23)[C@H](C)[C@@H](O)[C@]1(C)O`, in data set [1], the solubility result was “>= 10 mg kg-1”.
The term bioavailability denotes dose-corrected exposure relative to a reference, in per cent. A higher bioavailability goes with good availability. In general, half-life refers to how long it takes for the measured level to halve. Read a high half-life as slow loss. As a reminder, the IC50 is the midpoint of a concentration-inhibition curve. In turn, `CC[C@H]1OC(=O)[C@H](C)[C@@H](O[C@H]2C[C@@](C)(OC)[C@@H](O)[C@H](C)O2)[C@H](C)[C@@H](O[C@@H]2O[C@H](C)C[C@H](N(C)C)[C@H]2O)[C@](C)(O)C[C@@H](C)CN(CCC(=O)N[C@H](C)c2cccc3ccccc23)[C@H](C)[C@@H](O)[C@]1(C)O` displayed a fraction unbound in data set [8] of 0.13. Further, the CLint in the data set with Liver microsomes came out at 1.8 mL/min/g. The Survival in the data set on Plasmodium berghei [9] is -9 days. Besides, the bioavailability in [10] stood at 23.6%. This molecule had a half-life in data set [11] of 16.5 h. The same molecule gave a CL free with Mus musculus of 81 mL/min/kg. Moreover, the fraction unbound at 0.5 h, 1 ug/ml in [12] is 0.13. Also, the IC50 in the data set with Plasmodium falciparum is 95 nM; in the data set with HepG2, greater than 30000 nM. Further, the Vd in [13] was determined as 7.8 L/kg. Besides, the clearance in data set [14] came out at 10.5 mL/min/kg.

The values are drawn from ChEMBL document CHEMBL2029228, “Antimalarial activity of 9a-N substituted 15-membered azalides with improved in vitro and in vivo activity over azithromycin” (J Med Chem, 2012).
